Published values of several laboratories.
Melanocortin receptor 4: Melanocortin receptor 4 (Mus musculus, UniProt P56450)
Tspo: Translocator protein (Tspo, Rattus norvegicus, UniProt P16257)
GLP2R: Glucagon-like peptide 2 receptor (GLP2R, Homo sapiens, UniProt O95838)
LDHA: L-lactate dehydrogenase A chain (LDHA, Homo sapiens, UniProt P00338)

Compound | target | read-out | mode | method | setting | endpoint | value
N=C(N)NCCC[C@H](NC(=O)[C@H](CC(=O)O)NC(=O)[C@H](Cc1c[nH]c2ccccc12)NC(=O)[C@H](CCCNC(=N)N)NC(=O)[C@@H](N)Cc1ccccc1)C(=O)N[C@@H](Cc1ccccc1)C(=O)NCC(=O)O | Melanocortin receptor 4 | reporter gene | agonist | – | – | EC50 | 47.4 µM
CNC(=O)[C@@]12C[C@@H]1[C@@H](n1cnc3c(NC)nc(C#Cc4ccccc4)nc31)[C@H](O)[C@@H]2O | Tspo | ligand displacement | – | radioligand | – | Ki | > 10 µM
CSCC[C@H](NC(=O)[C@@H](NC(=O)[C@@H](N)Cc1ccc(O)cc1)C(C)C)C(=O)NCC(=O)N[C@@H](Cc1c[nH]cn1)C(=O)N[C@@H](Cc1ccccc1)C(=O)N[C@@H](CCCNC(=N)N)C(=O)N[C@@H](Cc1c[nH]c2ccccc12)C(=O)N[C@@H](CC(=O)O)C(=O)N[C@@H](CCCNC(=N)N)C(=O)O | Melanocortin receptor 4 | reporter gene | agonist | – | – | EC50 | 0.66 µM
Cc1cc2nc3c(=O)[nH]c(=O)nc-3n(C[C@H](O)[C@H](O)[C@H](O)COP(=O)(O)OP(=O)(O)OC[C@H]3O[C@@H](n4cnc5c(N)ncnc54)[C@H](O)[C@@H]3O)c2cc1C | Dihydrolipoyl dehydrogenase, mitochondrial (DLD, Homo sapiens, UniProt P09622) | binding | – | – | lysate | Kd | 0.641 µM
CC[C@H](C)[C@H](NC(=O)[C@H](CC(=O)O)NC(=O)[C@H](CO)NC(=O)[C@@H](NC(=O)[C@H](Cc1ccccc1)NC(=O)[C@@H](NC(=O)CNC(=O)[C@H](CC(=O)O)NC(=O)[C@H](C)NC(=O)[C@@H](N)Cc1c[nH]cn1)[C@@H](C)O)[C@@H](C)O)C(=O)N[C@@H](CC(N)=O)C(=O)N[C@@H](CCCCN)C(=O)N[C@H](C(=O)N[C@@H](CC(C)C)C(=O)N[C@@H](CC(=O)O)C(=O)N[C@@H](CC(=O)O)C(=O)N[C@@H](CCSC)C(=O)N[C@@H](C)C(=O)N[C@@H](C)C(=O)N[C@@H](CCCCN)C(=O)N[C@@H](CCC(=O)O)C(=O)N[C@@H](Cc1ccccc1)C(=O)N[C@@H](CC(C)C)C(=O)N[C@@H](CCCCN)C(=O)N[C@@H](Cc1c[nH]c2ccccc12)C(=O)N[C@@H](CC(C)C)C(=O)N[C@H](C(=O)N[C@@H](CC(N)=O)C(=O)N[C@H](C(=O)N[C@@H](CCCCN)C(=O)N[C@H](C(=O)N[C@H](C(=O)N[C@@H](CCC(N)=O)C(=O)O)[C@@H](C)O)C(C)C)[C@@H](C)O)[C@@H](C)CC)[C@@H](C)CC | GLP2R | reporter gene | agonist | luciferase | – | EC50 | 0.033 µM
O=C(OC[C@H]1O[C@@H](OC(=O)c2cc(O)c(O)c(OC(=O)c3cc(O)c(O)c(O)c3)c2)[C@H](OC(=O)c2cc(O)c(O)c(OC(=O)c3cc(O)c(O)c(O)c3)c2)[C@@H](OC(=O)c2cc(O)c(O)c(OC(=O)c3cc(O)c(O)c(O)c3)c2)[C@@H]1OC(=O)c1cc(O)c(O)c(OC(=O)c2cc(O)c(O)c(O)c2)c1)c1cc(O)c(O)c(OC(=O)c2cc(O)c(O)c(O)c2)c1 | Replicase polyprotein 1ab, main protease (rep, Severe acute respiratory syndrome coronavirus 2, UniProt P0DTD1) | binding | – | SPR | – | Kd | 1.1 µM
CNc1nc(C#Cc2ccc(Cl)s2)nc2c1ncn2[C@H]1[C@H](O)[C@H](O)[C@]2(C(=O)OCCc3ccccc3)C[C@H]12 | Tspo | ligand displacement | – | radioligand | – | Ki | > 10 µM
O=C(O)CC(=O)C(=O)O | LDHA | binding | – | fluorescence | – | Kd | 642 µM
CNC(=O)[C@@]12C[C@@H]1[C@@H](n1cnc3c(NCc4cccc(Cl)c4)nc(Cl)nc31)[C@H](O)[C@@H]2O | Tspo | ligand displacement | – | radioligand | – | Ki | > 10 µM
Cc1nc2ccc(NC(=O)CCNC(=O)CCCc3ccc(CC(C(=O)O)C(=O)O)cc3)cc2s1 | LDHA | binding | – | SPR | – | Kd | 0.058 µM
N=C(N)NCCC[C@H](NC(=O)[C@H](CC(=O)O)NC(=O)[C@H](Cc1c[nH]c2ccccc12)NC(=O)[C@@H](N)CCCNC(=N)N)C(=O)N[C@@H](Cc1ccccc1)C(=O)NCC(=O)O | Melanocortin receptor 4 | reporter gene | agonist | – | – | EC50 | > 100 µM
CC/C=C\C/C=C\C/C=C\C/C=C\C/C=C\CCCC(=O)O | Peroxisome proliferator-activated receptor delta (PPARD, Homo sapiens, UniProt Q03181) | reporter gene | agonist | luciferase | – | EC50 | 90.5 µM
CNC(=O)[C@@]12C[C@@H]1[C@@H](n1cnc3c(NC4CC4c4ccccc4)nc(C#Cc4ccccc4)nc31)[C@H](O)[C@@H]2O (mixture of isomers) | Tspo | ligand displacement | – | radioligand | – | Ki | > 10 µM
CC[C@H](C)[C@H](NC(=O)[C@H](Cc1ccccc1)NC(=O)[C@H](CCC(=O)O)NC(=O)[C@H](CCCCN)NC(=O)[C@H](C)NC(=O)[C@H](C)NC(=O)[C@H](CCC(N)=O)NC(=O)CNC(=O)[C@H](CCC(=O)O)NC(=O)[C@H](CC(C)C)NC(=O)[C@H](Cc1ccc(O)cc1)NC(=O)[C@H](CO)NC(=O)[C@H](CO)NC(=O)[C@@H](NC(=O)[C@H](CC(=O)O)NC(=O)[C@H](CO)NC(=O)[C@@H](NC(=O)[C@H](Cc1ccccc1)NC(=O)[C@@H](NC(=O)CNC(=O)[C@H](CCC(=O)O)NC(=O)[C@H](C)NC(=O)[C@@H](N)Cc1c[nH]cn1)[C@@H](C)O)[C@@H](C)O)C(C)C)C(=O)N[C@@H](C)C(=O)N[C@@H](Cc1c[nH]c2ccccc12)C(=O)N[C@@H](CC(C)C)C(=O)N[C@H](C(=O)N[C@@H](CCCCN)C(=O)NCC(=O)N[C@@H](CCCN=C(N)N)C(=O)NCC(=O)O)C(C)C | GLP2R | reporter gene | agonist | luciferase | – | EC50 | > 1 µM
CNc1nc(C#Cc2ccc(Cl)s2)nc2c1ncn2[C@H]1[C@H](O)[C@H](O)[C@]2(C(=O)O)C[C@H]12 | Tspo | ligand displacement | – | radioligand | – | Ki | > 10 µM
CSCC[C@H](NC(=O)[C@@H](NC(=O)[C@@H](N)Cc1ccc(O)cc1)C(C)C)C(=O)NCC(=O)N[C@@H](Cc1c[nH]cn1)C(=O)N[C@@H](Cc1ccccc1)C(=O)O | Melanocortin receptor 4 | reporter gene | agonist | – | – | EC50 | > 100 µM
